{
  "source": "ChEMBL document CHEMBL3588752",
  "about": "“Synthesis and in Vitro Anticancer Activity of the First Class of Dual Inhibitors of REV-ERBβ and Autophagy” (J Med Chem, 2015)",
  "key": {"BT-474 [1]": {"system": "BT-474", "test": "Cytotoxicity against human BT474 cells assessed as reduction in cell number incubated for 72 hrs", "assay_type": "functional, cell-based", "conditions": "BT-474, 72 h", "method_in_brief": "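Cells seeded at 2000/well and left overnight, then exposed 72 h to seven 3-fold serial dilutions from 100 µM. Cell number read by CyQUANT DNA dye (independent of metabolism), relative to vehicle as 100%. BT-474 grown in high-glucose DMEM, 4 mM L-glutamine, 10% FBS, 0.25 mM pyruvate.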"}, "HMEC": {"system": "HMEC", "test": "Cytotoxicity against HMEC cells assessed as reduction in cell number incubated for 72 hrs", "assay_type": "cell-based", "conditions": "Homo sapiens"}, "MDA-MB-361": {"system": "MDA-MB-361", "test": "Cytotoxicity against human MDA-MB-361 cells assessed as reduction in cell number incubated for 72 hrs", "assay_type": "functional, cell-based", "conditions": "MDA-MB-361, 72 h", "method_in_brief": "(§1)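 RPMI-1640 with 4 mM L-glutamine and 10% FBS for culture. 2000 cells/well seeded overnight, then 72 h exposure to seven 3-fold dilutions (top 100 µM; top 900 µM for the reference autophagy inhibitor in MDA-MB-361). Cell number by CyQUANT relative to vehicle. IC50 from concentration–response curves, mean ± SEM, n ≥ 6.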"}, "[2]": {"test": "Cytotoxicity against human SKBR3 cells assessed as reduction in cell number incubated for 72 hrs", "assay_type": "functional, cell-based", "conditions": "SK-BR-3, 72 h", "method_in_brief": "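McCoy's medium plus 10% FBS; 2000 cells/well, overnight attachment, 72 h treatment with seven 3-fold dilutions from 100 µM (900 µM top for the reference autophagy inhibitor). CyQUANT cell number as % of vehicle. IC50 by log(inhibitor)–response fitting, mean ± SEM of ≥6 experiments.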"}, "MCF7": {"system": "MCF7", "test": "Cytotoxicity against human MCF7 cells assessed as reduction in cell number incubated for 72 hrs", "assay_type": "functional, cell-based", "conditions": "MCF7, 72 h", "method_in_brief": "(§2)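 Grown in high-glucose DMEM with 4 mM L-glutamine, 10% FBS and 0.5 mM sodium pyruvate. Seeded at 2000 cells/well overnight, then treated 72 h with seven 3-fold dilutions from 100 µM. Cell number by CyQUANT, % of vehicle. IC50 by log(inhibitor)–response fit, mean ± SEM, n ≥ 6.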"}, "HepG2 [3]": {"system": "HepG2", "test": "Cytotoxicity against human HepG2 cells assessed as reduction in cell number incubated for 72 hrs", "assay_type": "functional, cell-based", "conditions": "HepG2, 72 h", "method_in_brief": "as §2"}, "LNCaP [4]": {"system": "LNCaP", "test": "Cytotoxicity against human LNCAP cells assessed as reduction in cell number incubated for 72 hrs", "assay_type": "functional, cell-based", "method_in_brief": "as §1"}, "[5]": {"test": "Reduction in GFP expression in human SKBR3 cells transfected with plasmids co-expressing GFP and shRNAs against REV-ERBbeta followed by compound treatment 24 hrs post-transfection and measured 48 hrs post dose", "assay_type": "functional, cell-based", "conditions": "SK-BR-3"}, "LNCaP [6]": {"system": "LNCaP", "test": "Reduction in GFP expression in human LNCAP cells transfected with plasmids co-expressing GFP and shRNAs against REV-ERBbeta followed by compound treatment 24 hrs post-transfection and measured 48 hrs post dose", "assay_type": "functional, cell-based"}, "HepG2 [7]": {"system": "HepG2", "test": "Reduction in GFP expression in human HepG2 cells transfected with plasmids co-expressing GFP and shRNAs against REV-ERBbeta followed by compound treatment 24 hrs post-transfection and measured 48 hrs post dose", "assay_type": "functional, cell-based"}, "[8]": {"test": "Inhibition of cell proliferation of PDAC cells (unknown origin)", "assay_type": "functional, cell-based"}, "[9]": {"test": "Inhibition of cell proliferation of breast cancer cells (unknown origin)", "assay_type": "functional, cell-based", "conditions": "Cancer cell lines"}, "[10]": {"test": "Inhibition of cell proliferation of lung cancer cells (unknown origin)", "assay_type": "functional, cell-based", "conditions": "Cancer cell lines"}, "BT-474 [11]": {"system": "BT-474", "test": "Lysosomotropic activity in human BT474 cells assessed as […] incubated for 24 hrs by lysosomotropy assay", "assay_type": "functional, cell-based", "conditions": "BT-474, 24 h", "method_in_brief": "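Seeded at 2000 cells/well overnight, then treated. Lysosomal staining (LysoTracker fluorescence) measured 24 h post-treatment. IC50 from concentration–response plots, mean ± SEM, N ≥ 6.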"}, "[12]": {"molecular_target": "T1, Nuclear receptor subfamily 1 group D member 2 (Homo sapiens) (UniProt Q14995)", "T1 sequence (whole entry)": "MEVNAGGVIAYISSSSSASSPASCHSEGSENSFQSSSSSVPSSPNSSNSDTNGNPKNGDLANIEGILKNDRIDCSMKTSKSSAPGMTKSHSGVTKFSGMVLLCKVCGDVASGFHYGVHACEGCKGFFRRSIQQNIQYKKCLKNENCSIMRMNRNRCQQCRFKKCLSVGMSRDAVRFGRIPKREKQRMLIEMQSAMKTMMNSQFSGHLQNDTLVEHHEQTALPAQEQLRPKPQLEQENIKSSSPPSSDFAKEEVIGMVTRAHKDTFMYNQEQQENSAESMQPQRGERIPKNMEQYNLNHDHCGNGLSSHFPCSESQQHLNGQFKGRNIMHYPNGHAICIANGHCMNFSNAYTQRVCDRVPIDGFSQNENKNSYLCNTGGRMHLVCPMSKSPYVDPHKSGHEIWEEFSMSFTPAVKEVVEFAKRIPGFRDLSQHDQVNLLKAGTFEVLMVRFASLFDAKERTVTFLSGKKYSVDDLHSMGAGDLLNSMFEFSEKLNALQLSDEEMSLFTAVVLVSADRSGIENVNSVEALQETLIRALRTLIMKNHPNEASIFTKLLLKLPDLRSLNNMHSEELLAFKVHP", "test": "(§3) Inhibition of REV-ERBbeta (unknown origin) expressed in HEK293 cells incubated for 24 hrs assessed as inhibition of receptor-mediated transcriptional repression by REV-ERB luciferase reporter assay", "assay_type": "cell-based", "method_in_brief": "(§4)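 HEK-293 co-transfected with a REV-ERBβ expression plasmid and a reporter with two REV-ERB response elements driving Cypridina luciferase. Compounds added the next day; luciferase activity read after 24 h. IC50 from concentration–response plots, mean ± SEM, N ≥ 6.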"}, "BT-474 [13]": {"system": "BT-474", "test": "Inhibition of autophagy in human BT474 cells assessed as increase in LC3-II protein levels at 10 uM by immunoblot method", "assay_type": "functional, cell-based", "method_in_brief": "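BT-474 exposed 4 h at 10 µM. Protein extracted in RIPA buffer and immunoblotted for LC3B and GAPDH in TBS-T with 5% BSA. HRP secondary at 1:20000, ECL detection. Band densitometry reported as LC3B/GAPDH ratio.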"}, "[14]": {"test": "Toxicity against human BT474 cells assessed as reduction in cell number at 10 uM incubated for 16 hrs", "assay_type": "cell-based", "conditions": "bt-474, 16 h"}, "[15]": {"molecular_target": "T1, Nuclear receptor subfamily 1 group D member 2 (Homo sapiens)", "test": "Inhibition of REV-ERBbeta in human BT474 cells assessed as increase in BMAL1 expression at 10 uM incubated for 16 hrs by immunoblot method", "conditions": "BT-474"}, "[16]": {"molecular_target": "T2, Nuclear receptor subfamily 1 group D member 2 (Homo sapiens, UniProt Q14995)", "T2 sequence (Q14995 whole entry)": "T1 sequence (whole entry)", "test": "as §3", "assay_type": "cell-based", "method_in_brief": "as §4"}},
  "note": "pIC50: −log10 of the molar value. Activity calls are given as the source filed them. The calls are words filed in the database; no cut-off is given here.",
  "data": [
    {"smiles": "COc1ccccc1C1(NCc2ccc(O)c(CN3CCN(C)CC3)c2)CCCC1", "values": [
      {"measurement": "pIC50", "setting": "BT-474 [1]", "value": 4.51},
      {"measurement": "pIC50", "setting": "HMEC", "value": 4.76}
    ]},
    {"smiles": "CN1CCN(Cc2cc(CNCc3ccccc3F)ccc2O)CC1", "values": [
      {"measurement": "pIC50", "setting": "BT-474 [1]", "value": "< 4.00"}
    ]},
    {"smiles": "CCN(CC)CCCC(C)Nc1ccnc2cc(Cl)ccc12", "note": "(racemic) [CHLOROQUINE]", "values": [
      {"measurement": "pIC50", "setting": "MDA-MB-361", "value": 4.01},
      {"measurement": "pIC50", "setting": "[2]", "value": 4.30},
      {"measurement": "pIC50", "setting": "MCF7", "value": 4.63},
      {"measurement": "pIC50", "setting": "HepG2 [3]", "value": 4.60},
      {"measurement": "pIC50", "setting": "LNCaP [4]", "value": 4.48},
      {"measurement": "Activity", "setting": "[5]", "value": "Active"},
      {"measurement": "Activity", "setting": "LNCaP [6]", "value": "Active"},
      {"measurement": "Activity", "setting": "HepG2 [7]", "value": "Active"},
      {"measurement": "pIC50", "setting": "[8]", "value": 5.00},
      {"measurement": "pIC50", "setting": "[9]", "value": "< 4.00"},
      {"measurement": "pIC50", "setting": "[10]", "value": "< 4.00"}
    ]},
    {"smiles": "CN1CCN(Cc2cc(CNC3(c4ccc(F)cc4)CCCC3)ccc2O)CC1", "values": [
      {"measurement": "pIC50", "setting": "BT-474 [1]", "value": 5.03},
      {"measurement": "pIC50", "setting": "HMEC", "value": "< 4.00"},
      {"measurement": "pIC50", "setting": "BT-474 [11]", "value": 5.00},
      {"measurement": "inhibition", "setting": "[12]", "value": "Active"},
      {"measurement": "inhibition", "setting": "BT-474 [13]", "value": "Active"},
      {"measurement": "Activity", "setting": "[14]", "value": "Non-toxic"},
      {"measurement": "inhibition", "setting": "[15]", "value": "Active"}
    ]},
    {"smiles": "Oc1ccc(CNC2(c3ccccc3F)CCCC2)cc1CN1CCNCC1", "values": [
      {"measurement": "pIC50", "setting": "BT-474 [1]", "value": 4.50},
      {"measurement": "pIC50", "setting": "HMEC", "value": "< 4.00"}
    ]},
    {"smiles": "Fc1ccccc1C1(NCc2cccc(CN3CCCCC3)c2)CCCC1", "values": [
      {"measurement": "pIC50", "setting": "BT-474 [1]", "value": 4.40},
      {"measurement": "pIC50", "setting": "HMEC", "value": "< 4.00"}
    ]},
    {"smiles": "CC1CCC(Cc2cccc(CNC3(c4ccccc4F)CCCC3)c2)CC1", "note": "(mixture of isomers)", "values": [
      {"measurement": "pIC50", "setting": "BT-474 [1]", "value": "< 4.00"}
    ]},
    {"smiles": "CN1CCN(Cc2cccc(CNC3(c4ccccc4F)CCCC3)c2)CC1", "values": [
      {"measurement": "pIC50", "setting": "BT-474 [1]", "value": 4.47},
      {"measurement": "pIC50", "setting": "HMEC", "value": "< 4.00"}
    ]},
    {"smiles": "CN1CCN(Cc2cc(CNC3(c4ccccc4F)CCCC3)ccc2O)CC1", "values": [
      {"measurement": "pIC50", "setting": "BT-474 [1]", "value": 4.52},
      {"measurement": "pIC50", "setting": "HMEC", "value": "< 4.00"},
      {"measurement": "pIC50", "setting": "BT-474 [11]", "value": 5.00},
      {"measurement": "pIC50", "setting": "[16]", "value": 4.76},
      {"measurement": "inhibition", "setting": "BT-474 [13]", "value": "Active"},
      {"measurement": "Activity", "setting": "[14]", "value": "Non-toxic"},
      {"measurement": "inhibition", "setting": "[15]", "value": "Active"}
    ]},
    {"smiles": "CN1CCN(Cc2cc(CN(C)C3(c4ccccc4F)CCCC3)ccc2O)CC1", "values": [
      {"measurement": "pIC50", "setting": "BT-474 [1]", "value": "< 4.00"}
    ]},
    {"smiles": "CCN1CCN(Cc2cc(CNC3(c4ccccc4F)CCCC3)ccc2O)CC1", "values": [
      {"measurement": "pIC50", "setting": "BT-474 [1]", "value": 4.41},
      {"measurement": "pIC50", "setting": "HMEC", "value": "< 4.00"}
    ]},
    {"smiles": "CN1CCN(Cc2ccc(CNC3(c4ccccc4F)CCCC3)cc2)CC1", "values": [
      {"measurement": "pIC50", "setting": "BT-474 [1]", "value": "< 4.00"}
    ]},
    {"smiles": "CC(NCc1ccc(O)c(CN2CCN(C)CC2)c1)c1ccccc1F", "note": "(stereo not drawn)", "values": [
      {"measurement": "pIC50", "setting": "BT-474 [1]", "value": "< 4.00"}
    ]},
    {"smiles": "COc1ccc(CNC2(c3ccccc3F)CCCC2)cc1CN1CCN(C)CC1", "values": [
      {"measurement": "pIC50", "setting": "BT-474 [1]", "value": "< 4.00"}
    ]},
    {"smiles": "Oc1ccc(CNC2(c3ccccc3F)CCCC2)cc1CN1CCN(Cc2ccccc2)CC1", "values": [
      {"measurement": "pIC50", "setting": "BT-474 [1]", "value": 4.46},
      {"measurement": "pIC50", "setting": "HMEC", "value": "< 4.00"}
    ]}
  ]
}
